# TRPC4 act: opens the mouse TRPC4 cation channel; Q9QUQ5; HEK293 TRPC4beta/mu-opioid, Fluo4 calcium fluorescence; hits give high values; B-score at 10 µM; 310,000 compounds, 0.49% hits; AID 2237;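 active = B-score above 5 SD of library B-scores, and initial fluorescence ratio not above library mean plus 5 SD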;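 note: positive B-score marks a calcium rise read as TRPC4 activation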
#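 Assay system: HEK293 stable line with TRPC4beta plus mu-opioid receptor; schedule: 45 min room-temperature Fluo4 loading, 110 s read; technique: kinetic Fluo4 calcium fluorescence; evaluation: integrated baseline-normalised fluorescence ratio, converted to per-well B score; controls: buffer (low) and maximal DAMGO (high)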
# TRPC4 PAM: TRPC4 (mouse) allosteric potentiation; Q9QUQ5; HEK293 TRPC4beta/mu-opioid, DAMGO EC20, Fluo-4 Ca2+ flux; hits give high values; B-score at 10 µM; AID 2227; 310,000 compounds, 0.42% hits;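 active = B-score of calcium response area above 5 SD of library B-scores, with initial fluorescence ratio within 5 SD of library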;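 note: B-score of integrated fluorescence ratio over time as area under calcium response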
# TRPC6 inhibitor: mouse TRPC6 channel inhibition. 310,000 compounds, 1.1% hits. HEK293-TRPC6, membrane potential dye, ACh-evoked depolarization; hits give low values. Q61143. B-score at 10 µM. AID 2553;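 active = B-score under library mean minus 3 SD, initial fluorescence not abnormally high, positive integrated signal ratio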;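 note: B-score derived from integrated fluorescence ratio over the kinetic read; more negative B-score means stronger inhibition of depolarization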
# Target sequence (Q61143 whole entry, looked up): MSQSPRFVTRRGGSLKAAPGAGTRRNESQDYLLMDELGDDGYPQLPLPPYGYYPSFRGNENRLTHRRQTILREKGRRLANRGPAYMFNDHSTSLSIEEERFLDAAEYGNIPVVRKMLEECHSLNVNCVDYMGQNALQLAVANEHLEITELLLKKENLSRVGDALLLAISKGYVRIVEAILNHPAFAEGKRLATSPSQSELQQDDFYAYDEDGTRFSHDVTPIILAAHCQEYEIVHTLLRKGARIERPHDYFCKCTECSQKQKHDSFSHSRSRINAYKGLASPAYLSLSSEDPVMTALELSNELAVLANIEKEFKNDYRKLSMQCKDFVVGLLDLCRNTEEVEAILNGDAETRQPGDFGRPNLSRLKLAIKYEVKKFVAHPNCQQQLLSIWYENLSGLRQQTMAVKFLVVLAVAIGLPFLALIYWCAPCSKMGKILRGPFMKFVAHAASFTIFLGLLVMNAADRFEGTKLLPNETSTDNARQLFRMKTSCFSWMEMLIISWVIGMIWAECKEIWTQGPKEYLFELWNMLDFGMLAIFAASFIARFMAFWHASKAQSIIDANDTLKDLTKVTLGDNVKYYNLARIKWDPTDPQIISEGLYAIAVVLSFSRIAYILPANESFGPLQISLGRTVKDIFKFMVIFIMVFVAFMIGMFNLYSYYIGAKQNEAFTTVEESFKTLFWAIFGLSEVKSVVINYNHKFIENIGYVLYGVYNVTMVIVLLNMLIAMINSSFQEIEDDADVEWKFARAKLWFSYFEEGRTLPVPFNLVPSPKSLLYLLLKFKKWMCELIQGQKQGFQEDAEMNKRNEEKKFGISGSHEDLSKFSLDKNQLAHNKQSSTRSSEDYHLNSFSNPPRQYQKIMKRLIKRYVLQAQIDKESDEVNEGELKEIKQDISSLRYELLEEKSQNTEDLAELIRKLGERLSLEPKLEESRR
# TRPC6 activator: mouse TRPC6 channel activation | Q61143 | B-score at 10 µM | 310,000 compounds, 0.13% hits | HEK293-TRPC6 membrane potential dye fluorescence; hits give high values | AID 2550;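 active = B-score of the integrated fluorescence ratio above library mean plus 3 SD, and starting fluorescence ratio within library mean plus 5 SD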;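 note: higher score means more depolarization so channel activation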
# TRPC4 block: inhibitors of mouse TRPC4 channel; HEK293 TRPC4beta/mu-opioid, DAMGO-evoked Fluo4 calcium flux; hits give low values; B-score at 10 µM; 300,000 compounds, 0.39% hits; AID 2247;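 active = B-score over 3 SD under the library average, no early fluorescence shift, positive overall ratio signal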
#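 Material: HEK293 cells with stable TRPC4beta plus mu-opioid receptor expression / Probe or stimulus: DAMGO in two steps, submaximal then maximal / Compound: single concentration per test compound / Technique: kinetic Fluo4 fluorescence imaging of calcium influx / Read-out: per-well B score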
# * marks the source's active call; other numbers are inactive results; i = inactive. This is a sample that favours compounds with a hit; in the whole collection about 2.3% have one here.
SMILES,TRPC4 act,TRPC4 PAM,TRPC6 inhibitor,TRPC6 activator,TRPC4 block
COc1ccccc1NC(=O)COC(=O)c1ccccc1C(=O)N1CCN(c2ccccc2)CC1,i,11*,i,i,i
CCc1cc(=O)oc2cc(C)cc(OCC(=O)N3CCC(C(=O)NC(C)C)(c4ccccc4)CC3)c12,i,i,i,i,i
CCCN(CCC)CCCNC(=O)c1cc2c(=O)n(C)c3ccccc3c2n1C,59*,16*,i,i,i
CC1CC(C)CN(CCCNC(=O)c2ccc3c(SCC(=O)O)c4c(nc3c2)CCC4)C1 (stereo not given),76*,i,i,i,i
Cc1ccc(S(=O)(=O)N(C(=N)N)c2nc(N(C)C)nc(N(C)C)n2)cc1,i,i,i,i,i
CCc1cccc(NC(=O)CCCn2nc(C)c3c(C)n(-c4ccccc4)nc3c2=O)c1,i,i,i,i,i
CCCCCN1C2=NCCN2c2ccccc21,i,i,i,i,-6*
O=C1CC(N2CCN(c3nc4ccccc4s3)CC2)C(=O)N1c1cccc(F)c1 (stereo not given),i,10*,i,i,i
CCOc1ccc2[nH]cc(-c3csc(N)n3)c2c1,i,i,i,i,i
COc1cc(CN2CCN(Cc3ccc(SC)cc3)CC2)cc(OC)c1O,i,i,i,i,i
CCN(Cc1ccccc1)S(=O)(=O)c1ccc(C(=O)N(CCCN(C)C)c2nc3c(F)cccc3s2)cc1,112*,i,i,i,i
COC(=O)/C=C1\SC(=NC(=O)c2ccc(C)cc2)NC1=O,i,i,i,i,i
CCCCC(C(=O)NC(=O)NCc1ccccc1)N1C(=O)c2ccccc2C1=O (stereo not given),i,i,i,i,-6*
Cc1cc(C)nc(Nc2nc(=O)c3ccccc3s2)n1,i,55*,i,i,i
Cc1ccsc1/C=C(\C#N)C(=O)Nc1c(C)n(C)n(-c2ccccc2)c1=O,i,11*,i,i,i
Cc1ccccc1C1=NC(C(F)(F)F)(C(F)(F)F)c2c(n(C)c(=O)n(C)c2=O)N1,i,i,i,i,i
OC1(c2ccccc2)CN(c2ccccc2)C2=[N+]1CCS2 (stereo not given),72*,i,i,i,-9*
COc1cc(CN2CCCC(CO)(Cc3ccccc3C)C2)cc2c1OCO2 (stereo not given),i,i,i,i,-6*
COc1cccc(NC(=O)N2CCC(NC(=O)c3ccco3)CC2)c1,i,i,i,i,i
COc1ccccc1N1CCN(C(c2cccs2)C(C)NC(=O)c2ccco2)CC1 (stereo not given),103*,i,i,i,i
CC(=O)Nc1ccc(S(=O)(=O)N(C)CC(=O)OCCOc2cccc(C)c2)cc1,i,i,i,i,i
CCOC(=O)C1=C(C)N(c2ccccc2)C(=O)NC1c1cccc([N+](=O)[O-])c1 (stereo not given),i,15*,i,i,i
COc1cccc(CN2C(=O)C(C)N(C(=O)c3c(F)cccc3F)c3ccccc32)c1 (stereo not given),i,i,i,i,i
CCCOc1ccc(C(=O)NNC(=O)CCNC(=O)c2ccco2)cc1OC,i,i,i,i,i
O=C(O)CC(CN1C(=O)c2ccccc2C1=O)c1ccccc1 (stereo not given),i,i,i,i,i
SMILES,TRPC4 act,TRPC4 PAM,TRPC6 inhibitor,TRPC6 activator,TRPC4 block
C[C@H]1CC[C@H]2C(=O)N3[C@H](c4ccccc4Br)[C@@H](C)CC[C@H]3C(=O)N2[C@@H]1c1ccccc1Br,i,i,i,i,i
S=C(NCCC(c1ccccc1)c1ccccc1)Nc1cccc(Cl)c1,i,i,i,i,i
CC(C)C1NC(C(=O)O)Cc2c1[nH]c1ccccc21 (stereo not given),i,i,i,i,-7*
COc1cc(C(=O)NC(=S)Nc2ccc3[nH]c(=O)[nH]c3c2)cc(OC)c1OC,i,i,i,i,i
COc1ccccc1N1CCN(c2ncc(C(=O)N3CCN(c4cccc(Cl)c4)CC3)c3ccccc23)CC1,i,21*,i,i,i
COc1ccc(C)cc1N(C(=O)c1snc(C(N)=O)c1N)C(C(=O)NC1CCCC1)c1ccc(F)cc1 (stereo not given),i,i,i,i,-11*
C=CCCC(=O)N1CCCC(C(=O)c2cccc(OC)c2)C1 (stereo not given),i,i,i,i,i
Cc1[nH]c2ccccc2c1CN1CCN(c2ccccn2)CC1,i,i,i,i,i
CCCN(CCC)CCNC(=S)Nc1ccc2nc3n(c(=O)c2c1)CCCCC3,88*,i,i,i,i
Cc1ccc(CN2CCN(Cc3cccc4nccnc34)CC2CCO)cc1 (stereo not given),i,i,i,i,i
CCn1cc(/C=N\NC(=O)c2cc(-c3ccccc3OC)nc3ccccc23)c(C)n1,i,i,i,i,i
Cc1ccc(/C=C/C(=O)c2ccc(O)cc2)cc1,i,i,i,i,-6*
COc1cccc2[nH]c3c(N4CCN(Cc5ccc6c(c5)OCO6)CC4)ncnc3c12,i,i,-6.7*,i,i
CCOC(=O)c1cn(CC)c2cc(N3CCN(C)CC3)c(F)cc2c1=O,i,i,i,i,i
CC1CC(C)CN(c2nc3c(c(=O)n(C)c(=O)n3C)n2CCSc2ncccn2)C1 (stereo not given),i,i,i,i,i
CC1Cc2ccccc2N1C(=O)CSc1nc2c(c(=O)n(C)c(=O)n2C)n1Cc1ccccc1 (stereo not given),245*,13*,i,i,-7*
CNC[C@H](O)c1cccc(O)c1,52*,i,i,i,i
CCc1cccc(C)c1NC(=S)NCC(c1cccnc1)N(C)C (stereo not given),91*,i,i,i,i
Cc1ccc(C)c(NC(=O)C2=CCN(S(=O)(=O)c3ccc(F)cc3)CC2)c1,i,i,i,i,i
Cn1c(CCN2CCN(c3ccccn3)CC2)nc2cc(NS(=O)(=O)c3ccc(Cl)cc3)ccc21,i,i,i,i,i
CC1CCN(Cc2c(C(=O)O)nnn2-c2nonc2N)CC1,i,i,i,i,i
COc1ccc(C(CNc2ncnc3sc(C)c(C)c23)N(C)C)cc1 (stereo not given),236*,i,i,i,i
COc1ccc2nc(NC(=O)Cn3cnc4ccccc4c3=O)sc2c1,i,i,i,i,i
Cc1c(C(=O)N2CCCC2)c(S(=O)(=O)N2CCN(c3ccccc3F)CC2)c(C)n1C,i,i,i,i,i
